Published values of several laboratories.
Lines come from different studies, so protocols differ.
Medium: plasma

CCCCC1=NC2(CCCC2)C(=O)N1Cc1ccc(-c2ccccc2S(=O)(=O)Nc2noc(C)c2C)c(COCC)c1 — AUC(0-t) (human; oral; 800 mg; single dose, fasted, healthy volunteers): 138000 ng·h/mL
CO[C@H]1CC[C@H](N2C(=O)CNc3ncc(-c4ccc(C(C)(C)O)nc4)nc32)CC1 — AUC(0-t) (human; oral; 45 mg; patients): 1500 ng·h/mL
COc1cc(N2CCC(N3CCN(C)CC3)CC2)ccc1Nc1ncnc(Nc2ccccc2S(=O)(=O)C(C)C)n1 — AUC(0-t) (human; oral; 125 mg; multiple doses, patients): 8320 ng·h/mL
CC(C)n1cc(C#N)c2cc(-n3cc(C(=O)O)cn3)ccc21 — AUC(0-t) (human; oral; 100 mg; single dose, fasted, healthy volunteers): 19400 ng·h/mL
COc1ccc([C@@H]2CN(C(=O)[C@@H](O)CO)C[C@@]2(C)[C@@H](C)O)cc1OC1CN(c2ccc(C)cn2)C1 — AUC(0-t) (human; oral; 1.5 mg; single dose, healthy volunteers): 467 ng·h/mL
COCCOc1cnc2ccn([C@H](C)c3nnc4c(F)cc(-c5cnn(C)c5)cn34)c(=O)c2c1 — AUC(0-t) (human; oral; 50 mg; multiple doses, once daily, patients): 6940 ng·h/mL
FC(F)(F)c1ccc(CNc2ccc(Cc3c[nH]c4ncc(Cl)cc34)cn2)cn1 — AUC(0-t) (human; oral; 600 mg; multiple doses, patients): 13300 ng·h/mL
C[C@@]1(c2cc(NC(=O)c3ccc(C#N)cn3)ccc2F)C=CSC(N)=N1 — AUC(0-t) (human; oral; 90 mg; single dose): 8800 ng·h/mL
CO[C@@H]1[C@H](OC(=O)N2CC(CCN3CCOCC3)C2)CC[C@]2(CO2)[C@H]1[C@@]1(C)O[C@@H]1CC=C(C)C — AUC(0-t) (human; subcutaneous; 3.6 mg; single dose, healthy volunteers): 10.4 ng·h/mL
CCNCCCNC/C=C\CNCCCNCC — AUC(0-t) (human; intravenous; 200 mg; patients, infusion): 1330 ng·h/mL
CC(C)(O)c1ccccc1-c1ccc2[nH]c(/C=C/c3ccc(C(F)(F)F)cc3)nc2c1 — AUC(0-t) (male human; oral; 1 mg; single dose, fasted): 83 ng·h/mL
Cc1nc(NC(=O)N2CCC[C@H]2C(N)=O)sc1-c1ccnc(C(C)(C)C(F)(F)F)c1 — AUC(0-t) (human; oral; 400 mg; patients): 40700 ng·h/mL
